Assays:
CYP1A2 = target: T1, CYP1A2 (Homo sapiens, UniProt P05177); test: Inhibition of human CYP1A2 expressed in baculovirus-infected insect cells at 10 uM using Luciferin-1A2 as substrate in presence of NADPH by P450-Glo luminescence assay relative to control; type: ADME; details: probe Luciferin-1A2
T1 sequence (P05177 whole entry): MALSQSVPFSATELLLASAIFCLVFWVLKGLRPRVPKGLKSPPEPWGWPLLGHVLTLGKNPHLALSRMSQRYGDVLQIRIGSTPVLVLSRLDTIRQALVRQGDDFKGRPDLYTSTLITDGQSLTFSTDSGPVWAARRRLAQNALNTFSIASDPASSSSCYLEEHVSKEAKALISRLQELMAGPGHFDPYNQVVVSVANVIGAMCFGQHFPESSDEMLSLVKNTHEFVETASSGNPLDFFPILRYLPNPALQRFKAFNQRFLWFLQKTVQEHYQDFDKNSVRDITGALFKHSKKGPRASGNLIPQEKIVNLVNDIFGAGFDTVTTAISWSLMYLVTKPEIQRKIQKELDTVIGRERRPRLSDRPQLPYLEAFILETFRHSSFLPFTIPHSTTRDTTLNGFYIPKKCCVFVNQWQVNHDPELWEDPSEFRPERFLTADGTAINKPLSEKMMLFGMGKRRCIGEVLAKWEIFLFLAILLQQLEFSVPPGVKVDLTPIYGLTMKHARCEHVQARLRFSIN
Summary of the method: (§1)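 CYP enzymes as microsomal preparations from baculovirus-infected insect cells, run on the P450-Glo luminogenic substrate platform. A fall in light output indicates inhibition.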

CYP2C19 = CYP2C19 (Homo sapiens, UniProt P33261); test: Inhibition of human CYP2C19 expressed in baculovirus-infected insect cells at 10 uM using Luciferin-H EGE as substrate in presence of NADPH by P450-Glo luminescence assay relative to control; type: ADME; details: probe Luciferin-H EGE; summary of the method: as §1
Sequence of CYP2C19 (P33261 whole entry): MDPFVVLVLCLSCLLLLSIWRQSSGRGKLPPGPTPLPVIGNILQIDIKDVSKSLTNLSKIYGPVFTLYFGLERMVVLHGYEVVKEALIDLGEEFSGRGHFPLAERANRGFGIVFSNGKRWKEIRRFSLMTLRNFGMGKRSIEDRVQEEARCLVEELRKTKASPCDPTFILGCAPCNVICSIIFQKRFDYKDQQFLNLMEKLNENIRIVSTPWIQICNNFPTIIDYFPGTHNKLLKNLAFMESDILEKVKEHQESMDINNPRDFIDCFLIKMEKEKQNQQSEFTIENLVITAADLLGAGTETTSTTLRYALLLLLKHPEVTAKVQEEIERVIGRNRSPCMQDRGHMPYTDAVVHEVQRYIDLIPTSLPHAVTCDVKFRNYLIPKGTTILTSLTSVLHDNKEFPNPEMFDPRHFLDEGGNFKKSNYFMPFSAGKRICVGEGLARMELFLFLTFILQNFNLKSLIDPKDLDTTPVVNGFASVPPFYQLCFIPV

CYP2D6 = CYP2D6 (Homo sapiens, UniProt P10635); test: Inhibition of human CYP2D6 expressed in baculovirus-infected insect cells at 10 uM using Luciferin-ME EGE as substrate in presence of NADPH by P450-Glo luminescence assay relative to control; type: ADME; details: probe Luciferin-ME EGE; summary of the method: as §1
Sequence of CYP2D6 (P10635 whole entry): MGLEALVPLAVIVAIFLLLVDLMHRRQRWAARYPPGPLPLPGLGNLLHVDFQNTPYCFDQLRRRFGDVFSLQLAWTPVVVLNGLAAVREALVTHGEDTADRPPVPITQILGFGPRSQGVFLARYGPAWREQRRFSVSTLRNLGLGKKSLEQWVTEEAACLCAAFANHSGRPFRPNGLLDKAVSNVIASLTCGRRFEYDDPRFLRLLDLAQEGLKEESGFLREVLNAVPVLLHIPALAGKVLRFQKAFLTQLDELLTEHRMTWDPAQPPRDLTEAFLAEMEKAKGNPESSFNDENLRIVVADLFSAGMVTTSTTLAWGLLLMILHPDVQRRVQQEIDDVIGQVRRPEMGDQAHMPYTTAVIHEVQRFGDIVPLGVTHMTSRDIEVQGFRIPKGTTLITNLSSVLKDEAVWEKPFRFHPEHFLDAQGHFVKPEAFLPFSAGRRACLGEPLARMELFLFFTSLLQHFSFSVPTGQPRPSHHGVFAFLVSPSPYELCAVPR

CYP3A4 = CYP3A4 (Homo sapiens, UniProt P08684); test: Inhibition of human CYP3A4 expressed in baculovirus-infected insect cells at 10 uM using Luciferin-PFBE as substrate in presence of NADPH by P450-Glo luminescence assay relative to control; type: ADME; details: probe Luciferin-PFBE
Sequence of CYP3A4 (P08684 whole entry): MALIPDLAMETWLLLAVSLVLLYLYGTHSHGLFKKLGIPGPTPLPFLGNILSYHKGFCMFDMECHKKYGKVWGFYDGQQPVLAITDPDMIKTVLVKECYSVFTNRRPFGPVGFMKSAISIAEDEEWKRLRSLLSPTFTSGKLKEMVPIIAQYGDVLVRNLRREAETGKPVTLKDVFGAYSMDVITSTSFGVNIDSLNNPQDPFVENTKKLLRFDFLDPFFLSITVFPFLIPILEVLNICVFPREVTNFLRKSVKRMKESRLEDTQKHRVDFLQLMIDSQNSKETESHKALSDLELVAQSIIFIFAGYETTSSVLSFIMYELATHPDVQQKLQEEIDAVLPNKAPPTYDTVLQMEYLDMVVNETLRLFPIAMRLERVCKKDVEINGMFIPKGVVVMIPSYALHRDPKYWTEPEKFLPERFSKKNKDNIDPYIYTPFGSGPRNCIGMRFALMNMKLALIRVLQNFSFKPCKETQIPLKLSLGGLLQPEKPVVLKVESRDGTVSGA

[1] = Drug uptake in BALB/c mouse plasma at 1 mg/kg, iv measured after 60 mins by LC-MS method; type: ADME, organism-based
Summary of the method: (§2)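 BALB/c mice dosed either free (8% DMSO; 1 mg/kg IV or 20 mg/kg oral), or 20 mg/kg oral in 50% w/v hydroxypropyl-β-cyclodextrin, or 20 mg/kg oral in 25% cyclodextrins plus 50% PEG 400. Serial submandibular blood samples stored at -20°C. Plasma measured by isocratic LC-MS (acetonitrile:water 80:20, 0.2 ml/min), quantifier transition m/z 315.0>161.0.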

[2] = Drug uptake in BALB/c mouse plasma at 20 mg/kg, po measured after 1 hr by LC-MS method; type: ADME, organism-based; summary of the method: as §2
[3] = Drug uptake in BALB/c mouse plasma at 20 mg/kg, po measured after 0.75 hrs by LC-MS method; type: ADME, organism-based; summary of the method: as §2
[4] = Drug uptake in BALB/c mouse plasma at 20 mg/kg, po as cyclodextrin/PEG400 formulation measured after 3 hrs by LC-MS method; type: ADME, organism-based; summary of the method: as §2
Aurora kinase B = Aurora kinase B (Homo sapiens, UniProt Q96GD4); test: Inhibition of N-terminal-GST-tagged recombinant full length human Aurora B expressed in baculovirus infected Sf9 cells at 10 uM using native Swine Myelin Basic Protein as substrate measured after 60 mins by ADP-Glo assay relative to control; details: probe native Swine Myelin Basic Protein
Sequence of Aurora kinase B (Q96GD4 whole entry): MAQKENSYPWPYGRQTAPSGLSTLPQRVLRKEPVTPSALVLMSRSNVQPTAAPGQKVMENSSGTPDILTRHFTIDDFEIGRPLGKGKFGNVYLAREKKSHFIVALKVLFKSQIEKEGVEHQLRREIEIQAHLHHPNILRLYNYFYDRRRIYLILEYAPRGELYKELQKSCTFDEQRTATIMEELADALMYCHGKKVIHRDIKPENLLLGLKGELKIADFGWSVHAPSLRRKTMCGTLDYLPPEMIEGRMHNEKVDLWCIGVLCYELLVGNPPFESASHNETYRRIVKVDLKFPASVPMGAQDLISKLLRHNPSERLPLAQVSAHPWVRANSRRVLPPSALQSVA
Summary of the method: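 Aurora B kinase activity measured by ADP-Glo, which detects ADP formed through a coupled luciferase luminescence read-out.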

[5] = Drug uptake in BALB/c mouse plasma at 20 mg/kg, po as 50% cyclodextrin formulation measured after 1 hr by LC-MS method; type: ADME, organism-based; summary of the method: as §2
Cytochrome P450 2C19 = Cytochrome P450 2C19 (Homo sapiens, UniProt P33261); test: Inhibition of human CYP2C19 expressed in baculovirus-infected insect cells using Luciferin-H EGE as substrate in presence of NADPH by P450-Glo luminescence assay; type: ADME; summary of the method: as §1
Sequence of Cytochrome P450 2C19 (P33261 whole entry): as the sequence (P33261 whole entry) above

[6] = Drug uptake in BALB/c mouse plasma at 20 mg/kg, po as 50% cyclodextrin formulation measured after 0.5 hrs by LC-MS method; type: ADME, organism-based; summary of the method: as §2
Cytochrome P450 2C9 = Cytochrome P450 2C9 (Homo sapiens, UniProt P11712); test: Inhibition of human CYP2C9 expressed in baculovirus-infected insect cells using Luciferin-H as substrate in presence of NADPH by P450-Glo luminescence assay
Sequence of Cytochrome P450 2C9 (P11712 whole entry): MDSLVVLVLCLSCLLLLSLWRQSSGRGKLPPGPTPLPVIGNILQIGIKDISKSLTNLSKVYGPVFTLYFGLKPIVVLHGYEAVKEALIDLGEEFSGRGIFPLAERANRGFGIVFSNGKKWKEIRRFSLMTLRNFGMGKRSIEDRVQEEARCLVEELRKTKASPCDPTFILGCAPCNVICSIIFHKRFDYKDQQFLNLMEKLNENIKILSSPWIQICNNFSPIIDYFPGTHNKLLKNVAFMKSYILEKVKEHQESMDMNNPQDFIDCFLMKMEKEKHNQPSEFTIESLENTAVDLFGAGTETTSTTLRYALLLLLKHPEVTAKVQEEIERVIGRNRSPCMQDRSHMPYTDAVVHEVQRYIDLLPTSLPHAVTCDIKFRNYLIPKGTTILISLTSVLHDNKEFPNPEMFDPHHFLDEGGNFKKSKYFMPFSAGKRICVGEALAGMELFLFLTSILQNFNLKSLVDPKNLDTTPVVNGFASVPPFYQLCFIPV

[7] = Drug uptake in BALB/c mouse plasma at 1 mg/kg, iv measured after 45 mins by LC-MS method; type: ADME, organism-based; summary of the method: as §2

inhibition at 10 µM (CYP1A2): 98%
inhibition at 10 µM (CYP2C19): 49.2%
inhibition at 10 µM (CYP2D6): 58.8%
inhibition at 10 µM (CYP3A4): 12.4%
concentration at 1 h [1]: 21 nM
concentration at 1 h [2]: 9 nM
concentration at 0.75 h [3]: 12 nM
concentration at 3 h [4]: 6 nM
inhibition at 1 h, 10 µM (Aurora kinase B): -6.8%
concentration at 1 h [5]: 69 nM
IC50 (Cytochrome P450 2C19): 7.7 µM
concentration at 0.5 h [6]: 563 nM
IC50 (Cytochrome P450 2C9): 42.1 µM
concentration at 0.75 h [7]: 23 nM
SMILES: COc1cccc(/C=C/C(=O)c2cc(OC)c(OC)cc2O)c1

— ChEMBL document CHEMBL3997782, “Methoxylated 2'-hydroxychalcones as antiparasitic hit compounds” (Eur J Med Chem, 2017)
